How the values were obtained:
in vitro = conditions: human, liver microsomes
[1] = Oral bioavailability in rat; format: ADME, organism-based; conditions: in vivo
[2] = Half life in rat; format: ADME, organism-based; conditions: in vivo
[3] = Volume of distribution at steady state in rat; format: ADME, organism-based; conditions: in vivo, read-out: Vdss
[4] = Plasma clearance in rat; format: ADME, organism-based
[5] = Partition coefficient of the compound at pH 7.4; format: physicochemical; conditions: octanol/water
Outline: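 cLogD at pH 7.4 calculated with ACD pchbat version 9.3.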

Row | microsomal CLint at 0.5 h, 1 µM (in vitro) | Compound | other results
1 | < 7.6 µL/min/mg | C[C@@H](c1c[nH]c2ncccc12)c1nnc2ccc(-c3cnn(C)c3)nn12 | –
2 | 22.7 µL/min/mg | N#Cc1cccc(-c2ccc3nnc(Cc4ccc5ncccc5c4)n3n2)c1 | –
3 | < 7.6 µL/min/mg | C[C@@H](c1ccc2ncccc2c1)c1nnc2ccc(-c3ccc(S(C)(=O)=O)cc3)nn12 | –
4 | < 7.6 µL/min/mg | C[C@@H](c1ccc2ncccc2c1)n1nnc2ncc(-c3cnn(CCO)c3)nc21 | –
5 | < 7.6 µL/min/mg | Nc1ccc2nnc(Cc3ccc4ncccc4c3)n2n1 | –
6 | 23.1 µL/min/mg | C[C@@H](c1ccc2ncccc2c1)c1nnc2ccc(-c3ccccc3C#N)nn12 | –
7 | 18 µL/min/mg | CCNc1ccc2nnc([C@@H](C)c3c[nH]c4ncccc34)n2n1 | –
8 | < 7.6 µL/min/mg | Cn1cc(-c2ccc3nnc(Cc4c[nH]c5ncccc45)n3n2)cn1 | –
9 | 25 µL/min/mg | CC(C)Nc1ccc2nnc([C@@H](C)c3c[nH]c4ncccc34)n2n1 | –
10 | 304 µL/min/mg | C[C@@H](c1ccc2ncccc2c1)c1nnc2ccc(-c3ccc4c(c3)OCCO4)nn12 | –
11 | 281 µL/min/mg | COc1ccc(-c2ccc3nnc([C@@H](C)c4ccc5ncccc5c4)n3n2)cc1F | –
12 | 81.8 µL/min/mg | Cc1cccc(-c2ccc3nnc([C@@H](C)c4ccc5ncccc5c4)n3n2)c1 | –
13 | 12.1 µL/min/mg | C[C@@H](c1ccc2ncccc2c1)c1nnc2ccc(-c3ccc(C#N)cc3)nn12 | –
14 | < 7.6 µL/min/mg | C[C@@H](c1ccc2ncccc2c1)n1nnc2ncc(-c3cnn(C)c3)nc21 | –
15 | 232 µL/min/mg | C[C@@H](c1ccc2ncccc2c1)c1nnc2ccc(-c3ccc(N(C)C)nc3)nn12 | –
16 | 28 µL/min/mg | C[C@@H](c1c[nH]c2ncccc12)c1nnc2ccc(-c3ccc(C#N)cc3)nn12 | –
17 | 304 µL/min/mg | COc1ccc(-c2ccc3nnc([C@@H](C)c4ccc5ncccc5c4)n3n2)cc1C | –
18 | 35 µL/min/mg | CN(C)c1ccc2nnc(Cc3ccc4ncccc4c3)n2n1 | –
19 | 12.2 µL/min/mg | CNC(=O)c1ccc(-c2ccc3nnc([C@@H](C)c4ccc5ncccc5c4)n3n2)cc1 | –
20 | 10.4 µL/min/mg | CCS(=O)(=O)c1ccc(-c2ccc3nnc([C@@H](C)c4ccc5ncccc5c4)n3n2)cc1 | –
21 | 20.2 µL/min/mg | CC(C)Nc1ccc2nnc([C@@H](C)c3ccc4ncccc4c3)n2n1 | –
22 | 13.4 µL/min/mg | Fc1ccc(-c2ccc3nnc(Cc4ccc5ncccc5c4)n3n2)cc1F | –
23 | 17.9 µL/min/mg | C[C@@H](c1ccc2ncccc2c1)c1nnc2ccc(-c3cccc(C#N)c3)nn12 | bioavailability [1]: 13%; half-life [2]: 4.8 h; Vd [3]: 4.9 L/kg; clearance [4]: 22 mL/min/kg; logD [5]: 2.8
24 | < 7.6 µL/min/mg | C[C@@H](c1ccc2ncccc2c1)c1nnc2ccc(-c3cnn(C)c3)nn12 | bioavailability [1]: 58%; half-life [2]: 1.9 h; Vd [3]: 3.5 L/kg; clearance [4]: 21 mL/min/kg; logD [5]: 2.05
25 | 13.4 µL/min/mg | C[C@@H](c1ccc2ncccc2c1)c1nnc2ccc(-c3ccc(F)c(F)c3)nn12 | bioavailability [1]: 52%; half-life [2]: 3.6 h; Vd [3]: 3.6 L/kg; clearance [4]: 31 mL/min/kg; logD [5]: 3.07
